# Experimental data: ChEMBL document CHEMBL2417509, “Synthesis and biological evaluation of prodigiosene conjugates of porphyrin, estrone and 4-hydroxytamoxifen” (2013)
# Key:
# Format in all cases: functional
# [1] = tested on: U-251; experiment: Cytotoxicity against human U251 cells after 2 days by sulforhodamine B assay; details: U-251, 48 h
# Outline: (§1)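 NCI DTP NCI60 multi-dose screen (59 human tumour lines available). Cells exposed to compound over a 5-log mol/L concentration range for 2 days, then fixed and stained with sulphorhodamine B, with optical density read. Growth inhibition calculated relative to time-zero cells and untreated cells, giving GI50 (half-maximal growth inhibition concentration). Average of two replicates.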
# [2] = tested on: TK-10; experiment: Cytotoxicity against human TK10 cells after 2 days by sulforhodamine B assay; details: TK-10, 48 h; outline: as §1
# [3] = tested on: HCT-116; experiment: Cytotoxicity against human HCT116 cells after 2 days by sulforhodamine B assay; details: HCT-116, 48 h
# Outline: (§2)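 NCI60 multi-dose screen, 59 human tumour lines available. Cells exposed to compound across a 5-log mol/L concentration range for 2 days, then fixed and stained with sulphorhodamine B, optical density read. Growth inhibition calculated against time-zero control and untreated cells. GI50 derived from the dose series, average of two replicates.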
# [4] = tested on: SK-MEL-2; experiment: Cytotoxicity against human SK-MEL-2 cells after 2 days by sulforhodamine B assay; details: SK-MEL-2, 48 h; outline: as §2
# [5] = tested on: A498; experiment: Cytotoxicity against human A498 cells after 2 days by sulforhodamine B assay; details: A498, 48 h; outline: as §2
# [6] = tested on: SR; experiment: Cytotoxicity against human SR cells after 2 days by sulforhodamine B assay; details: 48 h; outline: as §1
# [7] = tested on: SW-620; experiment: Cytotoxicity against human SW620 cells after 2 days by sulforhodamine B assay; details: SW-620, 48 h; outline: as §1
# [8] = tested on: NCI-H226; experiment: Cytotoxicity against human NCI-H226 cells after 2 days by sulforhodamine B assay; details: NCI-H226, 48 h; outline: as §2
# [9] = tested on: SF-268; experiment: Cytotoxicity against human SF268 cells after 2 days by sulforhodamine B assay; details: SF-268, 48 h; outline: as §2
# [10] = tested on: NCI-H23; experiment: Cytotoxicity against human NCI-H23 cells after 2 days by sulforhodamine B assay; details: NCI-H23, 48 h; outline: as §2
# [11] = tested on: UO-31; experiment: Cytotoxicity against human UO31 cells after 2 days by sulforhodamine B assay; details: UO-31, 48 h; outline: as §1
# [12] = tested on: SK-MEL-5; experiment: Cytotoxicity against human SK-MEL-5 cells after 2 days by sulforhodamine B assay; details: SK-MEL-5, 48 h; outline: as §2
# [13] = tested on: 786-0; experiment: Cytotoxicity against human 786-0 cells after 2 days by sulforhodamine B assay; details: 786-0, 48 h; outline: as §2
# [14] = Cytotoxicity against human Hs578T cells after 2 days by sulforhodamine B assay; details: Hs-578T, 48 h; outline: as §2
# [15] = tested on: RXF 393; experiment: Cytotoxicity against human RXF393 cells after 2 days by sulforhodamine B assay; details: RXF 393, 48 h; outline: as §2
# [16] = tested on: NCI-H322M; experiment: Cytotoxicity against human NCI-H322M cells after 2 days by sulforhodamine B assay; details: 48 h; outline: as §2
# [17] = tested on: MCF7; experiment: Cytotoxicity against human MCF7 cells after 2 days by sulforhodamine B assay; details: MCF7, 48 h; outline: as §2
# [18] = tested on: NCI-H460; experiment: Cytotoxicity against human NCI-H460 cells after 2 days by sulforhodamine B assay; details: NCI-H460, 48 h; outline: as §2
# [19] = tested on: HCT-15; experiment: Cytotoxicity against human HCT15 cells after 2 days by sulforhodamine B assay; details: HCT-15, 48 h; outline: as §2
# [20] = tested on: OVCAR-8; experiment: Cytotoxicity against human OVCAR8 cells after 2 days by sulforhodamine B assay; details: OVCAR-8, 48 h; outline: as §2
# [21] = tested on: PC-3; experiment: Cytotoxicity against human PC3 cells after 2 days by sulforhodamine B assay; details: PC-3, 48 h; outline: as §2
# [22] = tested on: MDA-MB-231; experiment: Cytotoxicity against human MDA-MB-231 cells after 2 days by sulforhodamine B assay; details: MDA-MB-231, 48 h; outline: as §2
# [23] = tested on: HCC 2998; experiment: Cytotoxicity against human HCC2998 cells after 2 days by sulforhodamine B assay; details: HCC 2998, 48 h; outline: as §2
# [24] = tested on: Malme-3M; experiment: Cytotoxicity against human MALME-3M cells after 2 days by sulforhodamine B assay; details: 48 h; outline: as §2
# [25] = tested on: MDA-MB-468; experiment: Cytotoxicity against human MDA-MB-468 cells after 2 days by sulforhodamine B assay; details: MDA-MB-468, 48 h; outline: as §2
# [26] = tested on: SF-539; experiment: Cytotoxicity against human SF539 cells after 2 days by sulforhodamine B assay; details: SF-539, 48 h; outline: as §2
# [27] = tested on: HOP-62; experiment: Cytotoxicity against human HOP62 cells after 2 days by sulforhodamine B assay; details: HOP-62, 48 h; outline: as §2
# [28] = tested on: UACC-62; experiment: Cytotoxicity against human UACC62 cells after 2 days by sulforhodamine B assay; details: UACC-62, 48 h; outline: as §1
# [29] = tested on: HT-29; experiment: Cytotoxicity against human HT-29 cells after 2 days by sulforhodamine B assay; details: HT-29, 48 h; outline: as §2
# [30] = Cytotoxicity against human NCI-ADR-RES cells after 2 days by sulforhodamine B assay; details: 48 h; outline: as §2
# [31] = tested on: BT-549; experiment: Cytotoxicity against human BT549 cells after 2 days by sulforhodamine B assay; details: BT-549, 48 h; outline: as §2
# [32] = read-out: LC50 (the source's name)
smiles,measurement,setting,value
CC/C(=C(/c1ccc(OCCN(C)C)cc1)c1ccc(OC(=O)CCCCCCCCC(=O)C2=C(C)/C(=C/c3[nH]c(-c4ccc[nH]4)cc3OC)N=C2C)cc1)c1ccccc1,GI50,[1],6.61 µM
same,LC50,[1],> 100 µM
same,TGI,[1],> 100 µM
same,GI50,[2],20.9 µM
same,LC50,[2],> 100 µM
same,TGI,[2],> 100 µM
same,GI50,[3],3.39 µM
same,LC50 (concentration killing 50% of cells vs time zero),[3],> 100 µM
same,TGI,[3],21.9 µM
same,GI50,[4],30.9 µM
same,LC50,[4],> 100 µM
same,TGI,[4],> 100 µM
same,GI50,[5],15.1 µM
same,LC50,[5],> 100 µM
same,TGI,[5],72.4 µM
same,GI50,[6],4.07 µM
same,LC50 (concentration giving 50% net cell kill),[6],> 100 µM
same,TGI,[6],> 100 µM
same,GI50,[7],3.72 µM
same,LC50 (concentration killing 50% of cells),[7],56.2 µM
same,TGI,[7],14.1 µM
same,GI50,[8],> 100 µM
same,LC50,[8],> 100 µM
same,TGI,[8],> 100 µM
same,GI50,[9],6.61 µM
same,LC50 (concentration killing 50% of cells),[9],> 100 µM
same,TGI,[9],> 100 µM
same,GI50,[10],47.9 µM
same,LC50 (concentration killing 50% of cells),[10],> 100 µM
same,TGI,[10],> 100 µM
same,GI50,[11],4.47 µM
same,LC50,[11],> 100 µM
same,TGI,[11],> 100 µM
same,GI50,[12],1.62 µM
same,LC50 (concentration killing 50% of cells),[12],6.46 µM
same,TGI,[12],3.24 µM
same,GI50,[13],5.25 µM
same,LC50 (concentration killing 50% of cells),[13],> 100 µM
same,TGI,[13],> 100 µM
same,GI50,[14],4.79 µM
same,TGI,[14],85.1 µM
same,CC50,[14]; [32],> 100 µM
same,GI50,[15],13.8 µM
same,LC50 (concentration killing 50% of cells),[15],> 100 µM
same,TGI,[15],> 100 µM
same,GI50,[16],> 100 µM
same,LC50 (concentration killing 50% of cells),[16],> 100 µM
same,TGI,[16],> 100 µM
same,GI50,[17],0.16 µM
same,LC50 (concentration giving 50% net cell kill),[17],> 100 µM
same,TGI,[17],11 µM
same,GI50,[18],4.27 µM
same,LC50,[18],> 100 µM
same,TGI,[18],> 100 µM
same,GI50,[19],5.13 µM
same,LC50,[19],> 100 µM
same,TGI,[19],97.7 µM
same,GI50,[20],9.12 µM
same,LC50,[20],> 100 µM
same,TGI,[20],> 100 µM
same,GI50,[21],5.89 µM
same,LC50 (concentration killing 50% of cells),[21],> 100 µM
same,TGI,[21],> 100 µM
same,GI50,[22],3.39 µM
same,LC50,[22],> 100 µM
same,TGI,[22],18.2 µM
same,GI50,[23],> 100 µM
same,LC50 (50% lethal concentration),[23],> 100 µM
same,TGI,[23],> 100 µM
same,GI50,[24],40.7 µM
same,LC50,[24],> 100 µM
same,TGI,[24],> 100 µM
same,GI50,[25],3.63 µM
same,LC50,[25],> 100 µM
same,TGI,[25],> 100 µM
same,GI50,[26],12 µM
same,LC50,[26],> 100 µM
same,TGI,[26],50.1 µM
same,GI50,[27],16.9 µM
same,TGI,[27],> 100 µM
same,CC50,[27]; [32],> 100 µM
same,GI50,[28],3.39 µM
same,TGI,[28],18.2 µM
same,CC50,[28]; [32],> 100 µM
same,GI50,[29],5.13 µM
same,LC50,[29],> 100 µM
same,TGI,[29],> 100 µM
same,GI50,[30],31.6 µM
same,TGI,[30],> 100 µM
same,CC50,[30]; [32],> 100 µM
same,GI50,[31],5.25 µM
same,LC50 (concentration killing 50% of cells present at time zero),[31],> 100 µM
same,TGI,[31],> 100 µM
